ChEMBL document CHEMBL4396874, “Consideration of Binding Kinetics in the Design of Stapled Peptide Mimics of the Disordered Proteins Eukaryotic Translation Initiation Factor 4E-Binding Protein 1 and Eukaryotic Translation Initiation Factor 4G” (J Med Chem, 2019)
pIC50: −log10 of the molar value. Calls of active or inactive are those of the source. The calls are words filed in the database; no cut-off is given here. Bridge positions count the residues as written; N and C are the ends. Square brackets hold non-standard residues; d marks the D form. Peptide text beside a SMILES is read from it. S5 = C=CCCC[C@](C)(N)C(=O)O

How the values were obtained:
[1] = molecular target: T1, Eukaryotic translation initiation factor 4E (Homo sapiens, UniProt P06730); assay: Binding affinity to N-terminal 10His-tagged m7GDP-bound recombinant human eIF4E expressed in Escherichia coli BL21 (DE3) cells assessed as dissociation constant at 10 to 25 degreeC by surface plasmon resonance analysis relative to control
Procedure, shortened: (§1)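 Peptides injected at 50 μL/min, 10 concentrations (188 nM to 4.0 μM) in duplicate, random order. Chip stripped with EDTA and reloaded between cycles.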

[2] = molecular target: T1, Eukaryotic translation initiation factor 4E; assay: Binding affinity to N-terminal 10His-tagged m7GDP-bound recombinant human eIF4E expressed in Escherichia coli BL21 (DE3) cells assessed as dissociation constant at 25 degreeC in presence 225 to 1000 mM of NaCl by surface plasmon resonance analysis
[3] = molecular target: T1, Eukaryotic translation initiation factor 4E; assay: Binding affinity to N-terminal 10His-tagged m7GDP-bound recombinant human eIF4E expressed in Escherichia coli BL21 (DE3) cells assessed as binding constant at 25 degreeC in presence of 1000 mM of NaCl by surface plasmon resonance analysis; procedure, shortened: as §1
[4] = molecular target: T1, Eukaryotic translation initiation factor 4E
[5] = molecular target: Eukaryotic translation initiation factor 4E/Eukaryotic translation initiation factor 4E-binding protein 1 (Homo sapiens, UniProt P06730); assay: Inhibition of Halo-tagged biotinylated human eIF4E expressed in Escherichia coli/Halo-tagged methyltetrazine-labelled human 4E-BP1 expressed in Escherichia coli protein-protein interaction incubated for 1 hr by catalytic enzyme-linked click chemistry assay
MDA-MB-231 [6] = assay: Effect on total eIF4E level in human MDA-MB-231 cells at 5 uM after 6 hrs by Western blot analysis; format: ADME, cell-based; settings: mda-mb-231, 6 h
Procedure, shortened: (§2)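 MDA-MB-231 cells in 10% FBS treated 6 h with water-dissolved peptides, lysed in RIPA with protease/phosphatase inhibitors, sonicated on ice, protein normalized by BCA, then western blotted (4–12% bis-Tris gel, PVDF, 5% milk block, primary overnight at 4 °C). Triplicate biological replicates.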

MDA-MB-231 [7] = assay: Effect on total 4E-BP1 level in human MDA-MB-231 cells at 5 uM after 6 hrs by Western blot analysis; format: ADME, cell-based; settings: mda-mb-231, 6 h; procedure, shortened: as §2
MDA-MB-231 [8] = assay: Effect on total eIF4G level in human MDA-MB-231 cells at 5 uM after 6 hrs by Western blot analysis; format: ADME, cell-based; settings: mda-mb-231, 6 h; procedure, shortened: as §2
MDA-MB-231 [9] = assay: Anti-proliferative activity against human MDA-MB-231 cells at 5 to 20 uM after 6 days by CellTiter-Glo assay; format: functional, cell-based
Procedure, shortened: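 MDA-MB-231 cells (RPMI-1640, 10% FBS, 2 mM glutamine) plated at 2000 cells/well; peptides added at varying concentrations in triplicate for 6 days. Medium then replaced with OptiMEM, cells lysed with CellTiter-Glo reagent, luminescence read within 1 h. Data normalized; triplicate biological replicates.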

[10] = molecular target: T1, Eukaryotic translation initiation factor 4E; assay: Binding affinity to N-terminal 10His-tagged m7GDP-bound recombinant human eIF4E expressed in Escherichia coli BL21 (DE3) cells assessed as association constant at 12.5 to 200 nM at 10 to 25 degreeC by surface plasmon resonance analysis
[11] = molecular target: T1, Eukaryotic translation initiation factor 4E; assay: Binding affinity to N-terminal 10His-tagged m7GDP-bound recombinant human eIF4E expressed in Escherichia coli BL21 (DE3) cells assessed as binding constant at 10 to 25 degreeC by surface plasmon resonance analysis
[12] = molecular target: T1, Eukaryotic translation initiation factor 4E; assay: Binding affinity to N-terminal 10His-tagged m7GDP-bound recombinant human eIF4E expressed in Escherichia coli BL21 (DE3) cells assessed as binding constant at 25 degreeC by surface plasmon resonance analysis
Procedure, shortened: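 m7GDP-bound His10-eIF4E captured to ~600 RU on a Ni-activated HisCap chip. EDTA regeneration between cycles. Kd from global 1:1 fit; triplicate experiments.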

[13] = molecular target: T1, Eukaryotic translation initiation factor 4E; assay: Binding affinity to N-terminal 10His-tagged m7GDP-bound recombinant human eIF4E expressed in Escherichia coli BL21 (DE3) cells assessed as association rate constant at 25 degreeC by surface plasmon resonance analysis
[14] = molecular target: T1, Eukaryotic translation initiation factor 4E; assay: Binding affinity to N-terminal 10His-tagged m7GDP-bound recombinant human eIF4E expressed in Escherichia coli BL21 (DE3) cells assessed as dissociation rate constant at 25 degreeC by surface plasmon resonance analysis
[15] = molecular target: Eukaryotic translation initiation factor 4E/Eukaryotic translation initiation factor 4E-binding protein 1 (Homo sapiens) (UniProt P06730+Q13541); assay: Inhibition of eIF4E/4E-BP1 interaction in human MDA-MB-231 cells incubated for 6 hr by m7GDP pull down assay; format: cell-based
[16] = molecular target: EIF4E/EIF4G1 (Homo sapiens) (UniProt P06730+Q04637); assay: Inhibition of eIF4E/eIF4G interaction in human MDA-MB-231 cells incubated for 6 hr by m7GDP pull down assay; format: cell-based
MDA-MB-231 [17] = assay: Induction of cell lysis in human MDA-MB-231 cells assessed as LDH leakage at 15 uM after 24 hrs by LDH cytotoxicity assay; settings: mda-mb-231, 24 h

Eukaryotic translation initiation factor 4E/Eukaryotic translation initiation factor 4E-binding protein 1, sequence (P06730 whole entry): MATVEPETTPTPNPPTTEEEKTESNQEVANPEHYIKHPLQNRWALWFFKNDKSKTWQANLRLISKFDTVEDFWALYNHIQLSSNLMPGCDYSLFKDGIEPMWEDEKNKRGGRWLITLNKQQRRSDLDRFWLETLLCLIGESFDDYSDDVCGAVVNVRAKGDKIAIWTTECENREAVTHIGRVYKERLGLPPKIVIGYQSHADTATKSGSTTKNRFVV
Eukaryotic translation initiation factor 4E/Eukaryotic translation initiation factor 4E-binding protein 1, sequence (Q13541 whole entry, further chain): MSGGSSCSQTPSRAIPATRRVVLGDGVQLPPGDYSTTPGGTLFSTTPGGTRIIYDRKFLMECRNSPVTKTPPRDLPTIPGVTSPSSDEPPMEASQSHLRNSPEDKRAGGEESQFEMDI
T1 sequence (P06730 whole entry): as the sequence (P06730 whole entry) above
Eukaryotic translation initiation factor 4E/Eukaryotic translation initiation factor 4E-binding protein 1 (Homo sapiens), sequence (P06730 2-217 limits assumed): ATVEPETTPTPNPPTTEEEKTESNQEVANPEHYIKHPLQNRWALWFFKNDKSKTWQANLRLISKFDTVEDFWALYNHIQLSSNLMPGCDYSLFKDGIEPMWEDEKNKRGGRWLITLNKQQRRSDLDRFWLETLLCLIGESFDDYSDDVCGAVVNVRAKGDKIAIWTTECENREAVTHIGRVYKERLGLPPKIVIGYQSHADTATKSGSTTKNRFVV
Eukaryotic translation initiation factor 4E/Eukaryotic translation initiation factor 4E-binding protein 1 (Homo sapiens), sequence (Q13541 2-118 partner limits assumed): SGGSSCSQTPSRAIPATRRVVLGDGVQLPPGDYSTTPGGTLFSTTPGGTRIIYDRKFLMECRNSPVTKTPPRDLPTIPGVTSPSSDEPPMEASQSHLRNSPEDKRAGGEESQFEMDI

CC[C@H](C)[C@H](NC(=O)[C@@H](NC(=O)[C@@H](N)CCCNC(=N)N)[C@@H](C)CC)C(=O)N[C@@H](Cc1ccc(O)cc1)C(=O)N[C@@H](CC(=O)O)C(=O)N[C@@H](CCCNC(=N)N)C(=O)N[C@@H](CCCCN)C(=O)N[C@@H](Cc1ccccc1)C(=O)N[C@@H](CC(C)C)C(=O)N[C@@H](CCSC)C(=O)N[C@@H](CCC(=O)O)C(=O)N[C@@H](CS)C(=O)N[C@@H](CCCNC(=N)N)C(=O)N[C@@H](CC(N)=O)C(N)=O
fold change (FC) [1]: 3.9 to 5.5
Kd [2]: Not Active
K [3]: Active
Ka [4]: inactive

CC(=O)N[C@@H](CCCCN)C(=O)N[C@@H](CCCCN)C(=O)N[C@@H](CCCNC(=N)N)C(=O)N[C@@H](Cc1ccc(O)cc1)C(=O)N[C@@H](CC(=O)O)C(=O)N[C@@H](CCCNC(=N)N)C(=O)N[C@@H](CCC(=O)O)C(=O)N[C@@H](Cc1ccccc1)C(=O)N[C@@H](CC(C)C)C(=O)N[C@@H](CC(C)C)C(=O)NCC(=O)N[C@@H](Cc1ccccc1)C(=O)N[C@@H](CCC(N)=O)C(=O)N[C@@H](Cc1ccccc1)C(N)=O
pIC50 [5]: 6.71 to 6.86

CC[C@H](C)[C@H](NC(=O)[C@H](CCCNC(=N)N)NC(=O)[C@@H](NC(=O)CNC(C)=O)[C@@H](C)O)C(=O)N[C@H](C(=O)N[C@@H](Cc1ccc(O)cc1)C(=O)N[C@@H](CC(=O)O)C(=O)N[C@@H](CCCNC(=N)N)C(=O)N[C@@]1(C)CCC/C=C\CCC[C@@](C)(C(=O)N[C@@H](CS)C(=O)N[C@@H](CCCNC(=N)N)C(=O)N[C@@H](CC(N)=O)C(N)=O)NC(=O)[C@H](CCSC)NC(=O)[C@H](CC(C)C)NC(=O)[C@H](Cc2ccccc2)NC1=O)[C@@H](C)CC
pIC50 [5]: 8.17 to 8.51
Activity (MDA-MB-231 [6]): Non-Toxic
Activity (MDA-MB-231 [7]): Non-Toxic
Activity (MDA-MB-231 [8]): Non-Toxic
Activity (MDA-MB-231 [9]): Active

CC(=O)N[C@@H](CCCCN)C(=O)N[C@@H](CCCCN)C(=O)N[C@@H](CCCNC(=N)N)C(=O)N[C@@H](Cc1ccc(O)cc1)C(=O)N[C@@H](CC(=O)O)C(=O)N[C@@H](CCCNC(=N)N)C(=O)N[C@@]1(C)CCC/C=C\CCC[C@@](C)(C(=O)N[C@@H](Cc2ccccc2)C(=O)N[C@@H](CCC(N)=O)C(=O)N[C@@H](Cc2ccccc2)C(N)=O)NC(=O)[C@H](CC(C)C)NC(=O)[C@H](CC(C)C)NC(=O)[C@H](Cc2ccccc2)NC1=O (Ac-KKRYDR[S5]FLL[S5]FQF-NH2; staple (Z) 7-11)
pIC50 [5]: 5.14 to 5.35

CC[C@H](C)[C@H](NC(=O)[C@H](CCCNC(=N)N)NC(=O)[C@@H](NC(=O)CNC(C)=O)[C@@H](C)O)C(=O)N[C@H](C(=O)N[C@@H](Cc1ccc(O)cc1)C(=O)N[C@@H](CC(=O)O)C(=O)N[C@@H](CCCNC(=N)N)C(=O)N[C@@]1(C)CCC/C=C\CCC[C@@](C)(C(=O)N[C@@H](CS)C(=O)N[C@@H](CCCNC(=N)N)C(=O)N[C@@H](CC(N)=O)C(N)=O)NC(=O)[C@H](C)NC(=O)[C@H](C)NC(=O)[C@H](Cc2ccccc2)NC1=O)[C@@H](C)CC
Activity (MDA-MB-231 [9]): inactive

Ac-KKRYSREQLLGL-NH2
Ka [10]: inactive
fold change (FC) [1]: 3.9 to 5.5
K [11]: Active
K [12]: 62 nM
pIC50 [5]: 6.20 to 6.42
K [3]: 14 to 62 nM
kon [13]: 2 ×10⁶ /M/s
koff [14]: 123 ×10⁻³ /s

CC(=O)N[C@@H](CCCCN)C(=O)N[C@@H](CCCCN)C(=O)N[C@@H](CCCNC(=N)N)C(=O)N[C@@H](Cc1ccc(O)cc1)C(=O)N[C@@H](CO)C(=O)N[C@@H](CCCNC(=N)N)C(=O)N[C@@]1(C)CCC/C=C\CCC[C@@](C)(C(=O)N[C@@H](CC(C)C)C(N)=O)NC(=O)[C@H](CC(C)C)NC(=O)[C@H](CC(C)C)NC(=O)[C@H](CCC(N)=O)NC1=O
pIC50 [5]: 7.51 to 7.78
inhibition [15]: Dose-dependent effect
inhibition [16]: Dose-dependent effect
Activity (MDA-MB-231 [6]): Non-Toxic
Activity (MDA-MB-231 [7]): Non-Toxic
Activity (MDA-MB-231 [8]): Non-Toxic
Activity (MDA-MB-231 [9]): Active
Activity (MDA-MB-231 [17]): Non-Toxic

H-KKRYDRKFLMECRN-NH2
fold change (FC) [1]: 3.9 to 5.5
kon [13]: 2 ×10⁶ /M/s
